Shown are actives, neighbours in structure and some others; about 2.4% of the full set was active somewhere.
Yeast lifespan up: extends the lifespan of yeast; S. cerevisiae growth with nicotinamide, OD615; deaD strain in restrictive glucose medium; inhibition of the nicotinamide effect, % at 10 µM; 0.68% of 130,000 active; AID 775;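 active = inhibition above a set limit, placed 3 SD over the median of all compounds, cut at about 26% in these data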
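Measured by: optical density (absorbance) at 615 nm; System: modified budding yeast, DeaD strain; Medium: restrictive CSMM-D dextrose medium; Timing: 4 h preincubation then 48 h treatment at 30 °C.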
BB579 growth dn: chemicals that inhibit yeast BB579 growth in restrictive medium (lifespan-shortening candidates) | S. cerevisiae BB579 growth, OD615, 48 h | inhibition, % at 10 µM | 0.51% of 140,000 active;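 active = inhibition above a set limit, 3 SD over the mean compound inhibition, cut at about 44% in these data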
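Assay system – yeast BB579 (DeaD) · Dosing – single compound dose of 10 µM, 0.25% DMSO final · Detection – OD615 turbidity measurement · Buffer or medium – CSMM-D restrictive synthetic medium containing dextrose (glucose) · Benchmarks – positive control amphotericin B 10 µg/mL · Incubation – 48 h exposure, 30 °C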
Efa HMGR inh: inhibitors of class II HMG-CoA reductase from Enterococcus faecalis; 0.41% of 190,000 active; inhibition, % at 10 µM; purified E. faecalis HMGR, NADPH absorbance 340 nm kinetic;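 active = inhibition above a set limit, the median over all tested compounds plus 3 SD, cut at about 9.5% in these data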;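 note: enzyme runs in reverse so mevalonate oxidation gives rising NADPH absorbance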
Arbovirus inh: antivirals against arbovirus infection | arbovirus infection cell-based antiviral screen | inhibition, % at 10 µM | 0.37% of 200,000 active | AID 1251; in the data active = inhibition above about 30%
Rad51 HR inh: Rad51 (human) homologous recombination inhibition | hRad51 DNA strand exchange, fluorescence dequenching | inhibition, % at 10 µM | 0.085% of 200,000 active | AID 1385;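 active = inhibition above 40% at the single screening dose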
Target sequence (Q06609 whole entry, looked up): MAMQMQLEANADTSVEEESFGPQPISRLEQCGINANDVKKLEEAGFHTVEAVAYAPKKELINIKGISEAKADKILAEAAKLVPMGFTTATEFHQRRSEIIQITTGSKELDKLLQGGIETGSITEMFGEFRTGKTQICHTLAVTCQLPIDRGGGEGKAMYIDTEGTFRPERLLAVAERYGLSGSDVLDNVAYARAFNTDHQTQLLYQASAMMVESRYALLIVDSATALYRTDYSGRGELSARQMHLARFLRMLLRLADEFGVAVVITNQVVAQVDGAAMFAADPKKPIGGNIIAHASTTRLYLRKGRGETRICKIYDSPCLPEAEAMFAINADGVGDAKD
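Assay system: Human Rad51 nucleoprotein filaments preassembled on unlabelled ssDNA | Reagent: Donor/quencher-labelled 47-bp dsDNA substrate | Doses: One concentration, 10 µM final | Times: 37 °C 15-min filament assembly, 30-min compound preincubation, 15-min exchange | Technique: Fluorescein emission 520 nm, excitation 485 nm | Benchmarks: Plate control and blank wells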
Measles CPE: protection of cells from measles virus | Measles virus-infected cells, CPE protection, absorbance | protection (pct of control), % at 4 µM | 1.5% of 140,000 active; in the data active = protection mostly above about 24%, no sharp cut-off; inactive = mostly below about 26%
A number is an active result.

For CCN1C(=O)N(C(C)=O)C2C1N(C(C)=O)C(=O)N2C(C)=O (configuration not stated) the results were Efa HMGR inh inactive and Arbovirus inh inactive.
Screening O=C(CN1C(=O)C2CC=CCC2C1=O)Nc1nnc(SCc2ccc(F)cc2)s1 (configuration not stated) returned Yeast lifespan up inactive, BB579 growth dn inactive, Efa HMGR inh inactive, Arbovirus inh inactive, Rad51 HR inh inactive and Measles CPE inactive.
For CN(C)C(=O)COC(=O)c1ccccc1Nc1ccc(SC(F)F)cc1 the results were Yeast lifespan up inactive, BB579 growth dn inactive, Efa HMGR inh inactive, Arbovirus inh 32.7, Rad51 HR inh inactive and Measles CPE inactive.
For Cc1ccc(/C=C/C(=O)NCc2cccs2)c(C)c1 the results were Efa HMGR inh inactive and Arbovirus inh inactive.
Screening O=C1C=CC2C(c3ccc4c(c3)OCO4)CC1N2Cc1ccccc1 (configuration not stated) returned Yeast lifespan up 50.2, BB579 growth dn inactive, Efa HMGR inh inactive, Arbovirus inh inactive, Rad51 HR inh inactive and Measles CPE inactive.
CC(C)(C)c1nnc(N/N=C/c2cc(Br)ccc2O)n(N)c1=O was read as Yeast lifespan up inactive, BB579 growth dn 53.0, Efa HMGR inh inactive, Arbovirus inh inactive and Measles CPE inactive.
`C/C(=N\S(=O)(=O)c1ccc(C)cc1)N(C)C` gave Rad51 HR inh inactive.
`Cc1[nH]nc2nc3c(c(OC(=O)c4ccccc4)c12)c(=O)n(C)c(=O)n3C` gave Yeast lifespan up 52, BB579 growth dn inactive, Efa HMGR inh inactive, Arbovirus inh inactive and Measles CPE inactive.
CCc1ccccc1N(C(C)=O)c1nc(CN=C=S)cs1 was read as Efa HMGR inh inactive, Arbovirus inh inactive and Rad51 HR inh inactive.
Cc1ccc(-n2cccc2/C=C2\C(=N)N3N=C(C(C)C)SC3=NC2=O)cc1 was read as Efa HMGR inh inactive, Arbovirus inh 32 and Rad51 HR inh inactive.
Screening CS(=O)(=O)N1CCN(C(=O)C2c3ccccc3Oc3ccccc32)CC1 returned Yeast lifespan up inactive, BB579 growth dn inactive, Efa HMGR inh inactive, Arbovirus inh inactive, Rad51 HR inh inactive and Measles CPE 67.
`COc1ccc(N2CCN(S(=O)(=O)c3cnc[nH]3)CC2)cc1` gave Rad51 HR inh inactive.
Screening Cc1nn2c(-c3ccccc3)c(-c3ccccc3)nc2[nH]c1=O returned Yeast lifespan up inactive, BB579 growth dn inactive, Efa HMGR inh inactive, Arbovirus inh 32, Rad51 HR inh inactive and Measles CPE inactive.
`CCNS(=O)(=O)c1ccc(NC(=O)c2cccnc2)cc1` gave Yeast lifespan up inactive, BB579 growth dn inactive, Efa HMGR inh inactive, Arbovirus inh inactive and Measles CPE inactive.
CSc1ccc(/C=C(/NC(=O)c2ccc(C)cc2)C(=O)Nc2cccc(F)c2)cc1 was read as Yeast lifespan up inactive, BB579 growth dn inactive, Efa HMGR inh inactive, Arbovirus inh inactive, Rad51 HR inh inactive and Measles CPE inactive.
For O=C(Nc1cccc(C(F)(F)F)c1)C(Sc1cccc[n+]1[O-])c1ccccc1 (configuration not stated) the results were Yeast lifespan up inactive, BB579 growth dn 59, Efa HMGR inh inactive, Arbovirus inh inactive, Rad51 HR inh inactive and Measles CPE inactive.
For CC(C)(C)c1cc(NS(=O)(=O)c2ccc3c(c2)OCCO3)on1 the results were Yeast lifespan up inactive, BB579 growth dn inactive, Efa HMGR inh inactive, Arbovirus inh inactive, Rad51 HR inh inactive and Measles CPE inactive.
For COc1ccc(CCN(Cc2cc3cccc(C)c3n3nnnc23)C(=O)c2ccncc2)cc1OC the results were Efa HMGR inh inactive, Arbovirus inh inactive and Rad51 HR inh inactive.
For Cc1ccc(S(=O)(=O)Cn2nnnc2C(C)N2CCN(C(=O)c3ccco3)CC2)cc1 (configuration not stated) the results were Yeast lifespan up inactive, BB579 growth dn inactive, Efa HMGR inh inactive, Arbovirus inh inactive, Rad51 HR inh inactive and Measles CPE 56.
For CCOC(=O)c1ccc(S(=O)(=O)Nc2cc(C(C)(C)C)no2)cc1 the results were Yeast lifespan up inactive, BB579 growth dn inactive, Efa HMGR inh inactive, Arbovirus inh inactive, Rad51 HR inh inactive and Measles CPE 39.9.

Screening data as filed in PubChem.
